Rows were chosen to be rich in hits. Some 2.8% of all compounds tested hit in one or more screens of this group.
NPY-Y1 PAM-ag = NPY-Y1 receptor potentiators or agonists, primary screen, cell-based | Neuropeptide Y receptor type 1 (Homo sapiens), P25929 | NPY-Y1 expressing cells, potentiator/agonist activation | activation, % at 3.6 µM | 220,000 tested, 0.37% active | AID 1304, 2008; in the data active = activation above about 33%, passing the limit was not always enough;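 note: cells stimulated with NPY at EC10 then isoproterenol at EC100; 0% = low agonist plus stimulus and 100% = saturating agonist plus stimulus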
NPY-Y1 antag = NPY-Y1 receptor antagonists, primary screen, cell-based; 200,000 tested, 1% active; HEK293-CNG Y1 cells, membrane potential fluorescence; NPY at EC95, then isoproterenol; Neuropeptide Y receptor type 1 (Homo sapiens), P25929; inhibition, % at 3.6 µM;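 active = inhibition above the campaign mean inhibition of all tested compounds plus 3 SD, cut at about 20% in these data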;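 note: 0% = DMSO wells given NPY plus isoproterenol and 100% = isoproterenol alone without NPY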
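System: HEK293 cells with Y1 receptor plus CNG channel / Probe or stimulus: NPY 25 nM then isoproterenol 1 µM plus Ro 20-1724 25 µM / Compound: one concentration, 3.6 µM, in 0.4% DMSO / Schedule: compound incubation 1 h at room temperature, readout 45 min post-stimulation / Measured by: membrane potential fluorescence / Read-out: % inhibition of NPY effect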
NPY-Y2 PAM-ag = NPY-Y2 potentiators or agonists, primary screen, cell-based. Neuropeptide Y receptor type 2 (Homo sapiens), P49146. cells expressing NPY-Y2, potentiator/agonist read-out. activation, % at 3.6 µM. 220,000 tested, 0.45% active. AID 1359, 2008; in the data active = activation above about 27%;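 note: cells stimulated with NPY near EC25 plus isoproterenol at EC100; 0% = vehicle plus submaximal agonist and 100% = vehicle plus saturating agonist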
EP2 mod = EP2 receptor modulators, cAMP readout, primary screen, cell-based, HTRF cAMP, PGE2 stimulation. Prostaglandin E2 receptor EP2 subtype (Homo sapiens), P43116. EP2-expressing cells, cAMP HTRF FRET, PGE2 co-stimulation. induction, % at 25 µM. 260,000 tested, 0.83% active;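 active = compounds whose cAMP rise, as percent of the full-agonist control response, exceeds 60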;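 note: rat C6 glioma line stably carrying human EP2 under a CMV promoter; the protocol text gives 20 µM as final concentration; 100% = response of wells given 1 µM PGE2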
Target sequence (P43116 whole entry, looked up): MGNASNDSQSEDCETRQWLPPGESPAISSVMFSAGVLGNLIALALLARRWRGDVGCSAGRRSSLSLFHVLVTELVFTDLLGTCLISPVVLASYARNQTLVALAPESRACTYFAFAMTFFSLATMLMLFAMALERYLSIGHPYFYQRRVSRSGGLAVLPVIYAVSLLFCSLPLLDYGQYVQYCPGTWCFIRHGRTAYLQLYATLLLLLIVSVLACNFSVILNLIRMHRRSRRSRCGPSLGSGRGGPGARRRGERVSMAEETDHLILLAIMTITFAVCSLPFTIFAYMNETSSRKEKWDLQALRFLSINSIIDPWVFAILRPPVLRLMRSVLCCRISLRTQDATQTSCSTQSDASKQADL
NPY-Y2 antag = NPY-Y2 receptor antagonists, primary screen, cell-based. Neuropeptide Y receptor type 2 (Homo sapiens), P49146. inhibition, % at 2.7 µM. 140,000 tested, 0.99% active. NPY-Y2 expressing cells, antagonist mode. AID 793, 2007; in the data active = inhibition above about 17%;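 note: 0% = vehicle with agonist challenge and 100% = reference antagonist with challenge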
PGE2 EP2 inh = human EP2 receptor antagonists, primary screen, TR-FRET cAMP, C6 glioma cells. 260,000 tested, 0.52% active. AID 1422, 2008. Prostaglandin E2 receptor EP2 subtype (Homo sapiens), P43116. C6 glioma cells expressing human EP2; cells stimulated with saturating PGE2. inhibition, % at 25 µM;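 active = percent inhibition above 40 after rounding to a whole number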;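 note: rat C6 glioma host cells with rolipram phosphodiesterase inhibitor present; the protocol text gives 20 µM as final concentration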
* marks the source's active call; other numbers are inactive results.

For COc1ccc(S(=O)(=O)Nc2ccc(Cl)cn2)c(C)c1C the results were NPY-Y1 PAM-ag 59*, NPY-Y1 antag -9, NPY-Y2 PAM-ag 37*, EP2 mod 11, NPY-Y2 antag -13 and PGE2 EP2 inh 9.
`CC1=NOC(=O)/C1=C\c1ccc(-c2cccc(Cl)c2)o1` gave NPY-Y1 PAM-ag 22, NPY-Y1 antag 7, NPY-Y2 PAM-ag -11, EP2 mod -35, NPY-Y2 antag 4 and PGE2 EP2 inh 109*.
O=C(/C=C/c1ccc(-c2nc3ccccc3s2)o1)c1cccs1 was read as EP2 mod -11 and PGE2 EP2 inh 9.
Screening C/C(=N\Nc1ccc([N+](=O)[O-])cc1)c1ccc(N)cc1 returned NPY-Y1 PAM-ag 8, NPY-Y1 antag 0, NPY-Y2 PAM-ag -12, EP2 mod -24, NPY-Y2 antag -3 and PGE2 EP2 inh 10.
Screening O=C(/C=C/c1ccc(Cl)cc1)Nn1c(-c2cccs2)nc2ccccc2c1=O returned NPY-Y1 PAM-ag -2, NPY-Y1 antag 3, NPY-Y2 PAM-ag 6, EP2 mod 3, NPY-Y2 antag 11 and PGE2 EP2 inh -2.
O=C(CN1C(=O)C2C3CCC(C3)C2C1=O)N1CCn2c(nnc2C2CC2)C1 (configuration not stated) was read as EP2 mod -3.
Screening CCO[P@]1(=O)OC[C@@H]2O[C@H](n3cnc4c(N)ncnc43)[C@H](O)[C@H]2O1 returned EP2 mod 101* and PGE2 EP2 inh 4.
Screening CC(=O)Oc1ccc(C(=O)N2CCCCC2)cc1 returned EP2 mod -12 and PGE2 EP2 inh 1.
Screening CC(C)Cc1nc2oc3c(N4CCN(CCO)CC4)ncnc3c2c2c1CCCC2 returned NPY-Y1 PAM-ag -10, NPY-Y1 antag 9, NPY-Y2 PAM-ag 3, EP2 mod 36, NPY-Y2 antag 17* and PGE2 EP2 inh 10.
For CC1CCC(C(C)C)C(OCC(O)CNC(C)(C)C)C1 (configuration not stated) the results were NPY-Y1 PAM-ag 106*, NPY-Y1 antag -6, NPY-Y2 PAM-ag 99*, EP2 mod -30 and PGE2 EP2 inh -1.
For COc1ccccc1CNc1nc2ccccc2n1CCN1CCCCC1 the results were NPY-Y1 PAM-ag -38, NPY-Y1 antag 23*, NPY-Y2 PAM-ag -8, EP2 mod 7, NPY-Y2 antag 21* and PGE2 EP2 inh 4.
`O=C(O)CCC(=O)N1N=C(c2ccc(Br)cc2)CC1c1cccs1` (configuration not stated) gave NPY-Y1 PAM-ag 3, NPY-Y1 antag 7, NPY-Y2 PAM-ag 0, EP2 mod -11 and PGE2 EP2 inh 6.
For CC[n+]1ccc(/C=C/c2ccc(N(C)C)cc2)c2ccccc21 the results were NPY-Y1 PAM-ag 22, NPY-Y1 antag 1, NPY-Y2 PAM-ag 15, EP2 mod -316 and PGE2 EP2 inh 96*.
Screening Cc1cc2c(o1)c1cnn(CC(=O)OC(C)C)c(=O)c1n2C returned EP2 mod -41.
CCOC(=O)C1CCCN(CC(O)COc2ccccc2C(C)=O)C1 (configuration not stated) was read as NPY-Y1 PAM-ag 62*, NPY-Y1 antag -7, NPY-Y2 PAM-ag 37*, EP2 mod 0, NPY-Y2 antag 2 and PGE2 EP2 inh 5.
Screening CCOC(=O)C(C)Sc1nc(-c2ccccc2)ccc1C#N (configuration not stated) returned EP2 mod 62* and PGE2 EP2 inh 6.
Screening COc1ccc2cc(Cc3ccccc3)c(SCC(=O)NCc3ccco3)nc2c1 returned EP2 mod 52 and PGE2 EP2 inh 13.
`C(=C\c1ccccc1)/CSc1nnc(-c2ccccn2)n1Cc1ccco1` gave NPY-Y1 PAM-ag -56, NPY-Y1 antag 21*, NPY-Y2 PAM-ag -11, EP2 mod 12, NPY-Y2 antag 20* and PGE2 EP2 inh 11.
`Cc1cccc(-c2nnc3sc(-c4ccccc4)nn23)c1` gave NPY-Y1 PAM-ag 7, NPY-Y1 antag -3, NPY-Y2 PAM-ag 7, EP2 mod 55, NPY-Y2 antag 1 and PGE2 EP2 inh 6.
O=C(OCc1nnc(-c2ccccc2)o1)c1ccc2c(c1)OCCO2 was read as NPY-Y1 PAM-ag -28, NPY-Y1 antag 11, NPY-Y2 PAM-ag -40, EP2 mod -37, NPY-Y2 antag 20* and PGE2 EP2 inh 20.
Screening COc1ccc(/C=C/C(=O)NC(=S)NN2CCCCC2c2cccnc2)cc1OC (configuration not stated) returned NPY-Y1 PAM-ag -13, NPY-Y1 antag 10, NPY-Y2 PAM-ag -15, EP2 mod -4, NPY-Y2 antag 3 and PGE2 EP2 inh 3.
O=C(c1ccc2c(c1)OCO2)N1CCCC(c2ncncc2-c2ccncc2)C1 (configuration not stated) was read as EP2 mod -17.
`O=C1NC(c2cccnc2)C(C(=O)c2cccs2)=C1O` (configuration not stated) gave EP2 mod 6 and PGE2 EP2 inh 12.
`CCc1ccc2c(CN3CCc4ccccc43)cc(=O)oc2c1` gave NPY-Y1 PAM-ag -2, NPY-Y1 antag 22*, NPY-Y2 PAM-ag -9, EP2 mod 45, NPY-Y2 antag 22* and PGE2 EP2 inh 9.
For CCn1c(SCC(=O)Nc2cccc(Cl)c2C)nnc1C(C)C the results were EP2 mod -26 and PGE2 EP2 inh 7.
C[C@@]12CC[C@@H]3[C@H](CC=C4C[C@@H](O)CC[C@@]43C)[C@H]1CC[C@H]2N(CCO)CCO was read as EP2 mod 10 and PGE2 EP2 inh 49*.
Screening COc1ccc(C(NC(=O)c2cnccn2)c2nccn2C)cc1 (configuration not stated) returned EP2 mod -18 and PGE2 EP2 inh 2.
Screening O=C(C1CCN(Cc2ccc(OCc3ccccc3)cc2)CC1)N1CCCC1 returned NPY-Y1 PAM-ag -12, NPY-Y1 antag 8, NPY-Y2 PAM-ag 6, EP2 mod 1, NPY-Y2 antag 7 and PGE2 EP2 inh 2.
CCn1c(SCC(=O)Nc2cccc(I)c2)nnc1-c1ccccc1 was read as EP2 mod -21 and PGE2 EP2 inh 16.
For COc1ccc(-c2ccc(=O)n(CC3CCN(C(=O)c4cccs4)CC3)n2)cc1 the results were EP2 mod -11.
For CC[n+]1c(C)n(CCCS(=O)(=O)[O-])c2cc(C(=O)Nc3ccccc3)ccc21 the results were EP2 mod -112 and PGE2 EP2 inh 16.
